Activity calls are given as the source filed them. The calls are words filed in the database; no cut-off is given here.

Data set [1] can be described thus: Lipophilicity, log P of the compound. Type of data set: physicochemical. The following applies: octanol/water.
A short description of data set [2]: Fraction unbound in human plasma at 5 uM after 4 hrs by equilibrium dialysis method. It is filed as ADME, cell-free. Background: In equilibrium dialysis free small molecules cross a membrane that holds back macromolecules.
A short description of data set [3]: Fraction unbound in rat plasma at 5 uM after 4 hrs by equilibrium dialysis method. Type of data set: ADME, cell-free.
Data set [4] is described as follows: Intrinsic clearance in human liver microsomes at 1 uM preincubated for 5 mins followed by NADPH addition measured after 3 to 45 mins by LC/MS/MS analysis. Type of data set: ADME. The following applies: read-out: CLH. For orientation: Liver microsomes are vesicles of endoplasmic reticulum, rich in cytochrome P450 enzymes.
The nature of data set [5]: Intrinsic clearance in rat liver microsomes at 1 uM preincubated for 5 mins followed by NADPH addition measured after 3 to 45 mins by LC/MS/MS analysis. The following applies: read-out: CLH. Type of data set: ADME.
Data set [6] relates to Platelet. In words: Antiplatelet activity in human platelets assessed as inhibition of gamma thrombin-induced aggregation at 316 nM to 3.16 uM preincubated for 20 mins followed by gamma thrombin addition measured for 10 mins by aggregometer. It is filed as functional, cell-based. The method in brief: (§1)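 Aggregation was monitored for 10 min, with final % aggregation taken at that point. Data are means±SEM of at least three independent experiments, compared to controls by paired t-test.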

Data set [7] concerns Platelet. Kind of data set: Antiplatelet activity in human platelets assessed as inhibition of activating peptide-induced aggregation at 100 to 316 nM preincubated for 20 mins followed by activating peptide addition measured for 10 mins by aggregometer. It is filed as functional, cell-based. Particulars: 316 nM to 1 uM, in the assay text read “316 nM to 1 uM” for “100 to 316 nM”. The method in brief: as §1

The target of data set [8] is T1, Proteinase-activated receptor 4 (Homo sapiens) (UniProt Q96RI0).
T1 sequence (whole entry): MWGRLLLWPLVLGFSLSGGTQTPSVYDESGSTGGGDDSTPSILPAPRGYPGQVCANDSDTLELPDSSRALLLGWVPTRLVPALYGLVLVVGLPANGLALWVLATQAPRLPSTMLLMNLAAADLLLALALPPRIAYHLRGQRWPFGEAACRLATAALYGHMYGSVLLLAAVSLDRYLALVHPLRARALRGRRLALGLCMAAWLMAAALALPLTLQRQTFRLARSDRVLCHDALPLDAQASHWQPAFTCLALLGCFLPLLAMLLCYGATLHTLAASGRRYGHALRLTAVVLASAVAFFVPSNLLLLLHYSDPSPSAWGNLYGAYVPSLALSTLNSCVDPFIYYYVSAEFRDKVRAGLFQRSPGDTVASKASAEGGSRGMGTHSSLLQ
The following applies: 31.6 to 316 nM.

The target in data set [9] is T2, Proteinase-activated receptor 4 (Homo sapiens, UniProt Q96RI0).
T2 sequence (Q96RI0 whole entry): T1 sequence (whole entry)
Kind of data set: Antagonist activity at PAR4 in human platelets assessed as inhibition of activating peptide-induced PAC1 binding response preincubated for 20 mins followed by agonist addition for 20 mins by FITC-based flow cytometric analysis. The method in brief:
(§2)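 Human platelets were activated with 200 μM PAR4-AP. The read-outs were PAC-1 binding and P-selectin exposure, measured by flow cytometry.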
A general note: In flow cytometry, cells or beads pass a laser one at a time.

Data set [10] in a line: Fraction unbound in human plasma. Type of data set: ADME, cell-free.
Data set [11] is described as follows: Fraction unbound in rat plasma. Type of data set: ADME, cell-free.
Data set [12] has as its target T2, Proteinase-activated receptor 4. Kind of data set: Antagonist activity at PAR4 in human platelets assessed as inhibition of gamma-thrombin-induced PAC1 binding response preincubated for 20 mins followed by agonist addition for 20 mins by FITC-based flow cytometric analysis. In a few lines:
(§3)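 Human platelets were stimulated with γ-thrombin at 100 nM. Activation was read by flow cytometry as PAC-1 binding and P-selectin surface expression.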

Data set [13] has the same target. Kind of data set: Antagonist activity at PAR4 in human platelets assessed as inhibition of activating peptide-induced P-selectin activation. The method in brief: as §2
Data set [14] shares this target. In words: Antagonist activity at PAR4 in human platelets assessed as inhibition of gamma-thrombin-induced P-selectin activation. The method in brief: as §3
Data set [15] addresses T3, Proteinase-activated receptor 1 (Homo sapiens, UniProt P25116).
T3 sequence (P25116 whole entry): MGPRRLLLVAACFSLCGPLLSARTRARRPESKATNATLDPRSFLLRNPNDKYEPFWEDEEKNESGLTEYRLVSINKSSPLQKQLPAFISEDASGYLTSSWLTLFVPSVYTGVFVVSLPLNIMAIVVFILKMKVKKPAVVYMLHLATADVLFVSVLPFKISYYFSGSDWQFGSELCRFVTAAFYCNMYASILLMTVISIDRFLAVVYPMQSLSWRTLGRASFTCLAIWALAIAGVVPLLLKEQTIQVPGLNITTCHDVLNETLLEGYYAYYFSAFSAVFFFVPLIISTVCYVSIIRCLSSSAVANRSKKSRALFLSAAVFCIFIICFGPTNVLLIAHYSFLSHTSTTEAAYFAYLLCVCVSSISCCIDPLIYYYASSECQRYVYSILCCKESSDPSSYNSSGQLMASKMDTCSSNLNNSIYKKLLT
Kind of data set: Antagonist activity at PAR1 in human platelets assessed as inhibition of activating peptide-induced PAC1 binding response.

Data set [16] has as its target T3, Proteinase-activated receptor 1. Kind of data set: Antagonist activity at PAR1 in human platelets assessed as inhibition of activating peptide-induced P-selectin activation.
Data set [17] concerns the target T1, Proteinase-activated receptor 4 (Homo sapiens). In words: Ratio of IC50 for PAR4 in human platelets assessed as inhibition of gamma-thrombin-induced PAC1 binding response to IC50 for PAR4 in human platelets assessed as inhibition of activating peptide-induced PAC1 binding response.
The subject of data set [18] is Platelet. Kind of data set: Antiplatelet activity in human platelets assessed as inhibition of activating peptide-induced aggregation at 316 to 1000 nM preincubated for 20 mins followed by activating peptide addition measured for 10 mins by aggregometer. It is filed as functional, cell-based. In a few lines: as §1
For data set [19], the system named is Platelet. Kind of data set: Antiplatelet activity in human platelets assessed as inhibition of gamma thrombin-induced aggregation at 10 uM preincubated for 20 mins followed by gamma thrombin addition measured for 10 mins by aggregometer. Type of data set: functional, cell-based. The method in brief:
as §1

In data set [20] the target is T2, Proteinase-activated receptor 4. In words: Antagonist activity at PAR4 (unknown origin) assessed as inhibition of activating peptide-induced receptor activation.
For data set [21] the target is unchanged. In words: Antagonist activity at PAR4 (unknown origin) assessed as inhibition of gamma-thrombin-induced receptor activation.
Data set [22] has as its target T1, Proteinase-activated receptor 4 (Homo sapiens). The following applies: 31.6 to 1000 nM.

Usually logP stands for a log measure of how a compound divides between an organic and an aqueous phase. A higher logP goes with a more lipophilic compound. As for `COc1nn2cc(-c3ccc(C(F)(F)F)cc3)nc2s1`, the logP in data set [1] was over 4. Besides, the Fu in [2] and in data set [3] was 0.006 to 0.014 throughout. Besides, the CLint scaled at 1 µM in data set [4] was 13.6 to 19.9 mL/min/kg; in data set [5], 46.3 to 58.3 mL/min/kg. Moreover, the inhibition entry in [6], in [7] and in data set [8] was “Active” throughout.

In general, IC50 refers to the point on the concentration scale where inhibition reaches its midpoint. For the compound `COc1nn2cc(-c3ccc(S(C)(=O)=O)cc3)nc2s1`, in data set [9], the half-maximal inhibitory concentration (IC50) was 1200 nM.

What is called fraction unbound is free concentration divided by total concentration. Low values mean little free substance, high ones much free substance. `COc1cc(OCc2csc(-c3ccccc3)n2)c2cc(-c3cn4nc(OC)sc4n3)oc2c1`: the fraction unbound in data set [10] and in data set [11] was under 0.001 each time.

For `COc1nn2cc(-c3ccc(C#N)cc3)nc2s1`, the IC50 in data set [9] stood at 937 nM.

Turning to `COc1nn2cc(-c3cccc([N+](=O)[O-])c3)nc2s1`, the IC50 in data set [9] is over 10000 nM.

Turning to `COc1nn2cc(-c3ccccc3)nc2s1`, in [9], the IC50 was 757 nM.

For `COc1ccc(-c2cn3nc(OC)sc3n2)cc1`, the half-maximal inhibitory concentration (IC50) in data set [9] came out at 592 nM.

As for `COc1nn2cc(-c3cc(C(F)(F)F)cc(C(F)(F)F)c3)nc2s1`, the 50% inhibitory concentration (IC50) in [12] stood at 5620 nM.

In the case of `COc1nn2cc(-c3cc4cc(OC(F)(F)F)ccc4n3C)nc2s1`, the IC50 in data set [9] is 20 to 21 nM; in [12] it was 1000 nM; in [13], 20 nM; in data set [14], 1000 nM; in data set [15] it was over 10000 nM; in data set [16], over 10000 nM. Also, the Ratio IC50 in data set [17] is 50. Also, the inhibition entry in data set [18] and in data set [19] was “Active” throughout.

For `COc1nn2cc(-c3ccc(O)cc3)nc2s1`, the concentration for half-maximal inhibition (IC50) in data set [9] is over 10000 nM.

With `CNc1nn2cc(-c3c(F)cccc3F)nc2s1`, the IC50 in [9] was over 10000 nM.

For `COc1nn2cc(-c3ccccc3[N+](=O)[O-])nc2s1`, the IC50 in data set [9] was 4840 nM.

Consider `COc1nn2cc(-c3ccc(C)cc3)nc2s1`, for which the IC50 in data set [9] stood at 57.2 nM.

`COc1nn2cc(-c3cc4ccccc4o3)nc2s1`: the half-inhibitory concentration (IC50) amounted to 1.69 nM in [20] and 58.8 nM in [21].

With `COc1nn2cc(-c3ccc(OC(F)F)cc3)nc2s1`, the half-inhibitory concentration (IC50) in data set [12] was 2540 nM.

On to `COc1nn2cc(-c3cccc(F)c3)nc2s1`, for which the 50% inhibitory concentration (IC50) in data set [9] amounted to 675 nM.

`COc1nn2cc(-c3ccccc3Cl)nc2s1`: in data set [9], the 50% inhibitory concentration (IC50) was 437 nM.

For `COc1nn2cc(-c3ccc(Cl)cc3)nc2s1`, the log partition coefficient (logP) in data set [1] was over 4. Besides, the Fu in [2] and in data set [3] was 0.006 to 0.014 each time. Further, the figures for the CLint scaled at 1 µM in data set [4] and in data set [5] were 13.6 to 19.9 mL/min/kg and 46.3 to 58.3 mL/min/kg, respectively. Besides, the inhibition result in data set [18], in [6] and in [22] was “Active” each time.

In the case of `COc1nn2cc(-c3ccc(OC(F)(F)F)cc3)nc2s1`, the log partition coefficient (logP) in data set [1] is over 4. The Fu in data set [2] and in data set [3] was 0.006 to 0.014 throughout. Besides, the CLint scaled at 1 µM in data set [4] was in the range of 13.6 to 19.9 mL/min/kg; in data set [5], 46.3 to 58.3 mL/min/kg. Moreover, the inhibition entry in data set [6], in data set [7] and in [8] was “Active” in each case.

For the compound `CN(C)c1nn2cc(-c3c(F)cccc3F)nc2s1`, the concentration for half-maximal inhibition (IC50) in data set [9] is 3400 nM.

As for `COc1nn2cc(-c3cccc(Cl)c3)nc2s1`, the half-inhibitory concentration (IC50) in data set [9] is 72.8 nM; in [12], over 10000 nM.

The values are drawn from ChEMBL document CHEMBL3862030, “Identification of the minimum PAR4 inhibitor pharmacophore and optimization of a series of 2-methoxy-6-arylimidazo[2,1-b][1,3,4]thiadiazoles” (Bioorg Med Chem Lett, 2016).
